ChEMBL document CHEMBL1926610, “Design and synthesis of pyridone inhibitors of non-nucleoside reverse transcriptase” (Bioorg Med Chem Lett, 2011)

Assays:
[1] = molecular target: Human immunodeficiency virus type 1 reverse transcriptase (Human immunodeficiency virus 1, UniProt Q72547, Y181C); assay: Inhibition of Human immunodeficiency virus reverse transcriptase Y181C mutant by SPA assay
Outline: (§1)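 Scintillation proximity assay (SPA) of mutant RT enzyme inhibition. Values are geometric means of at least two determinations.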

[2] = Oral bioavailability in Sprague-Dawley rat at 10 mg/kg; format: ADME, organism-based; details: in vivo
Outline: (§2)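 Sprague Dawley rats given iv dose 2 mpk as a DMSO solution via indwelling jugular vein cannula, and p.o. dose 10 mpk as aqueous methylcellulose (methocel) suspension. Plasma levels by LC-MS; absolute oral bioavailability from comparison of mean plasma AUC. Average of at least 2 rats.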

[3] = tested on: Human immunodeficiency virus; assay: Antiviral activity against Human immunodeficiency virus expressing RT K103N mutant infected in human MT4 cells by p24 antigen assay in the presence of 10% FBS; format: functional; details: Human immunodeficiency virus 1, MT4; read-out: CIC95
Outline: (§3)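 Spread assay in MT-4 human T-lymphoid cells in RPMI 1640 with 10% FBS. CIC95 is the concentration inhibiting viral spread by >95%, reported as the geometric mean of at least 2 determinations. Cytotoxicity was checked up to 8.3 μM.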

MT4 [4] = assay: Cytotoxicity against human MT4 cells up to 8.3 uM; format: cell-based
Outline: (§4)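 Cytotoxicity in MT-4 human T-lymphoid cells run alongside the cell culture antiviral assay (RPMI 1640, 10% FBS or 50% NHS), tested up to the assay upper limit of 8.3 μM.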

[5] = molecular target: Human immunodeficiency virus type 1 reverse transcriptase (Human immunodeficiency virus 1, UniProt Q72547, K103N); assay: Inhibition of Human immunodeficiency virus reverse transcriptase K103N mutant by SPA assay; outline: as §1
[6] = tested on: Human immunodeficiency virus; assay: Antiviral activity against Human immunodeficiency virus expressing wild type RT infected in human MT4 cells by p24 antigen assay in the presence of 50% normal human serum; format: functional; details: Human immunodeficiency virus 1, MT4; read-out: CIC95
Outline: (§5)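 CIC95 = concentration at which spread of virus is inhibited by >95% in MT-4 human T-lymphoid cells in RPMI 1640 medium containing either 10% FBS or 50% normal human serum (to assess protein binding). Geometric mean of at least 2 determinations.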

[7] = tested on: Human immunodeficiency virus; assay: Antiviral activity against Human immunodeficiency virus expressing wild type RT infected in human MT4 cells by p24 antigen assay in the presence of 10% FBS; format: functional; details: Human immunodeficiency virus 1, MT4; read-out: CIC95; outline: as §5
Rattus norvegicus = assay: Dose normalized AUC in Sprague-Dawley rat at 10 mg/kg, po; format: ADME, organism-based; parameters: dose 10 mg/kg, route oral; details: in vivo; outline: as §2
[8] = Plasma clearance in Sprague-Dawley rat at 10 mg/kg, po and 2 mg/kg, iv; format: ADME, organism-based; outline: as §2
[9] = tested on: Human immunodeficiency virus; assay: Antiviral activity against Human immunodeficiency virus expressing RT K103N/Y181C double mutant infected in human MT4 cells by p24 antigen assay in the presence of 10% FBS; format: functional; details: Human immunodeficiency virus 1, MT4; read-out: CIC95; outline: as §3
[10] = Inhibition of Human immunodeficiency virus wild type reverse transcriptase by SPA assay
Outline: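 Wild-type HIV RT enzyme inhibition measured in a standard SPA assay. Values are geometric mean of at least two determinations.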

[11] = Volume of distribution in Sprague-Dawley rat at 10 mg/kg, po and 2 mg/kg, iv; format: ADME, organism-based; details: in vivo; outline: as §2
[12] = Volume of distribution in Sprague-Dawley rat at 1 mg/kg, iv; format: ADME, organism-based; parameters: dose 1 mg/kg, route intravenous; details: in vivo
Outline: (§6)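 Sprague Dawley rats dosed iv at 1 mpk in DMSO via indwelling jugular vein cannula, no oral arm. Plasma concentrations by LC-MS.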

[13] = Plasma clearance in Sprague-Dawley rat at 1 mg/kg, iv; format: ADME, organism-based; parameters: dose 1 mg/kg, route intravenous; outline: as §6
[14] = Half life in Sprague-Dawley rat at 1 mg/kg, iv; format: ADME, organism-based; parameters: dose 1 mg/kg, route intravenous; details: in vivo; outline: as §6
[15] = tested on: Human immunodeficiency virus; assay: Antiviral activity against Human immunodeficiency virus expressing wild type RT infected in human MT4 cells by p24 antigen assay in the presence of 50% normal human serum relative to UK-453061; format: functional
MT4 [16] = assay: Cytotoxicity against human MT4 cells; format: cell-based; outline: as §4
[17] = Plasma protein binding in human; format: ADME, cell-free; details: read-out: PPB (converted)
[18] = tested on: Human immunodeficiency virus; assay: Antiviral activity against Human immunodeficiency virus expressing RT K103N/Y181C double mutant infected in human MT4 cells by p24 antigen assay in the presence of 10% FBS relative to MK-4965; format: functional
[19] = tested on: Human immunodeficiency virus; assay: Antiviral activity against Human immunodeficiency virus expressing wild type RT infected in human MT4 cells by p24 antigen assay in the presence of 50% normal human serum relative to MK-4965; format: functional
[20] = tested on: Human immunodeficiency virus; assay: Antiviral activity against Human immunodeficiency virus expressing wild type RT infected in human MT4 cells by p24 antigen assay in the presence of 50% normal human serum relative to TMC-278; format: functional
[21] = tested on: Human immunodeficiency virus; assay: Antiviral activity against Human immunodeficiency virus expressing RT K103N/Y181C double mutant infected in human MT4 cells by p24 antigen assay in the presence of 50% normal human serum; format: functional; details: Human immunodeficiency virus 1, MT4; read-out: CIC95
Outline: (§7)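 MT-4 human T-lymphoid cells were kept in RPMI 1640 containing 50% normal human serum to assess protein binding. Readout is CIC95, the concentration blocking >95% of virus spread. Values are geometric means of at least 2 determinations.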

[22] = Half life in Sprague-Dawley rat at 10 mg/kg, po and 2 mg/kg, iv; format: ADME, organism-based; details: in vivo; outline: as §2
[23] = tested on: Human immunodeficiency virus; assay: Antiviral activity against Human immunodeficiency virus expressing RT Y181C mutant infected in human MT4 cells by p24 antigen assay in the presence of 50% normal human serum; format: functional; details: Human immunodeficiency virus 1, MT4; read-out: CIC95; outline: as §7
[24] = tested on: Human immunodeficiency virus; assay: Antiviral activity against Human immunodeficiency virus expressing RT K103N mutant infected in human MT4 cells by p24 antigen assay in the presence of 50% normal human serum; format: functional; details: Human immunodeficiency virus 1, MT4; read-out: CIC95; outline: as §7
[25] = tested on: Human immunodeficiency virus; assay: Antiviral activity against Human immunodeficiency virus expressing RT Y181C mutant infected in human MT4 cells by p24 antigen assay in the presence of 10% FBS; format: functional; details: Human immunodeficiency virus 1, MT4; read-out: CIC95; outline: as §3

SMILES | Ki [1] | bioavailability [2] | IC95 [3] | Activity (MT4 [4]) | Ki [5] | IC95 [6] | IC95 [7] | AUC/dose (Rattus norvegicus) | clearance [8] | IC95 [9] | Ki [10] | Vd [11] | Activity (MT4 [16]) | fraction unbound [17] | IC95 [21] | half-life [22] | IC95 [23] | IC95 [24] | IC95 [25] | further results
Cc1ccn(Cc2n[nH]c3ncccc23)c(=O)c1Oc1cc(Cl)cc(C#N)c1 | 3.1 nM | 8.5% | 10 nM | Non-toxic | 3.7 nM | 12 nM | 3.6 nM | 0.31 µM·h | 11 mL/min/kg | 31 nM | 2.5 nM | 3.7 L/kg | – | – | – | – | – | – | – | –
Cc1ccn(CCc2n[nH]c3ncccc23)c(=O)c1Oc1cc(Cl)cc(C#N)c1 | 51 nM | – | 447 nM | Non-toxic | 58 nM | 611 nM | 248 nM | – | – | – | 25 nM | – | – | – | – | – | – | – | – | Vd [12]: 0.6 L/kg; clearance [13]: 31 mL/min/kg; half-life [14]: 0.75 h
N#Cc1cc(Cl)cc(Oc2c(Cl)ccn(Cc3n[nH]c4ncccc34)c2=O)c1 | 1 nM | 57% | 2.9 nM | Non-toxic | 1.5 nM | 7.7 nM | 2.4 nM | 1.6 µM·h | 12 mL/min/kg | 7 nM | 0.77 nM | 2 L/kg | Non-toxic | 0.033 | 69 nM | 4 h | 20 nM | 12 nM | 7.8 nM | fold change (FC) [15]: 4; fold change (FC) [18]: 10; fold change (FC) [19]: 4; fold change (FC) [20]: 4
N#Cc1cc(Cl)cc(Oc2c(Cl)c(Cl)cn(Cc3n[nH]c4ncccc34)c2=O)c1 | 1.3 nM | 0% | 11 nM | Non-toxic | 1.6 nM | 15 nM | 4.6 nM | 0 µM·h | 27 mL/min/kg | 31 nM | 1 nM | 27 L/kg | – | – | – | 19 h | – | – | 15 nM | –
N#Cc1cc(Cl)cc(Oc2c(Cl)ccn(Cc3n[nH]c4nc(N)ccc34)c2=O)c1 | 1.8 nM | 6% | 7.1 nM | Non-toxic | 2.1 nM | 11 nM | 1.9 nM | 0.15 µM·h | 12 mL/min/kg | 30 nM | 1.3 nM | 0.8 L/kg | – | – | – | 1.4 h | – | – | 63 nM | –
N#Cc1cc(Cl)cc(Oc2cc(Cc3n[nH]c4ncccc34)ccc2Cl)c1 | 0.51 nM | – | 211 nM | – | 0.48 nM | – | 22 nM | – | – | – | 0.24 nM | – | – | – | – | – | – | – | – | –
N#Cc1cc(Cl)cc(Oc2cc(OCc3n[nH]c4nc(N)ccc34)ccc2Cl)c1 | – | – | 12 nM | Non-toxic | – | 26 nM | 5 nM | – | – | 73 nM | 0.2 nM | – | Non-toxic | 0.035 | 589 nM | – | 175 nM | 54 nM | 27 nM | –
CCc1nn(CCO)c(CC)c1Oc1cc(C#N)cc(C#N)c1 [LERSIVIRINE] | – | – | – | – | – | 40 nM | – | – | – | – | – | – | Non-toxic | 0.49 | 100 nM | – | 68 nM | 70 nM | – | –
Cc1cc(/C=C/C#N)cc(C)c1Nc1ccnc(Nc2ccc(C#N)cc2)n1 [RILPIVIRINE] | – | – | – | – | – | 36 nM | – | – | – | – | – | – | Non-toxic | 0.003 | 311 nM | – | 104 nM | 46 nM | – | –
